Assay results taken from ChEMBL document CHEMBL5724801, “EUbOPEN Chemogenomics Library - Multiplex” (2024).
Values joined by “and” are separate entries in the source; they are usually repeats but may differ in a detail not shown here. Identical values can stand only once.

System: Fibroblast
Assay: Multiplex assay against human fibroblast
Type: toxicity, cell-based
Procedure, shortened: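 Cells were classed with CellPathfinder machine-learning gating, first as Hoechst high-intensity objects or normal cells, then (normal cells) as healthy, pyknosed or fragmented nuclei, and finally (pyknosed cells) as mitotic or apoptotic. Staining of live cells at seeding used Hoechst33342, BioTracker Green Microtubule Cytoskeleton Dye, MitoTracker Red and Annexin V Alexa Fluor 680, with imaging on a CQ1 microscope at 37°C and 5% CO2 after compound addition. Tubulin, mitochondrial-mass and membrane-permeability phenotypes are per cents of healthy-nucleus cells.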

[1] = 12 h, 1 µM, compound concentration 1 uM
[2] = 12 h, 10 µM, compound concentration 10 uM
[3] = 24 h, 1 µM, compound concentration 1 uM
[4] = 24 h, 10 µM, compound concentration 10 uM
[5] = 48 h, 1 µM, compound concentration 1 uM
[6] = 48 h, 10 µM, compound concentration 10 uM

CC(C)CC(=O)Nc1cncc(-c2ccc3[nH]nc(-c4nc5c(-c6cccc(F)c6)cncc5[nH]4)c3c2)c1 [LORECIVIVINT]
Population Fragmented Nuclei (%) [1]: 12.2% and 10.34%
Population Healthy Nuclei (%) [1]: 60.98% and 74.14%
Population Hoechst High Intensity Objects (%) [1]: 0%
Population Membrane Permeable-Phenotype (%) [1]: 6% and 10.08%
Population Mitochondria Different-Phenotype (%) [1]: 10% and 9.3%
Population Mitotic Cells (%) [1]: 95.45% and 62.96%
Population Normal (%) [1]: 100%
Population Pyknosed Nuclei (%) [1]: 26.83% and 15.52%
Population Tubulin-Different-Phenotype (%) [1]: 36% and 44.19%
Total Cell Count [1]: 164 and 174
Population Apoptotic (%) [2]: 37.84% and 20.2%
Population Fragmented Nuclei (%) [2]: 10.38% and 7.03%
Population Healthy Nuclei (%) [2]: 64.01% and 61.34%
Population Hoechst High Intensity Objects (%) [2]: 0%
Population Membrane Permeable-Phenotype (%) [2]: 14.59% and 9.38%
Population Mitochondria Different-Phenotype (%) [2]: 4.86% and 2.08%
Population Mitotic Cells (%) [2]: 62.16% and 79.8%
Population Normal (%) [2]: 100%
Population Pyknosed Nuclei (%) [2]: 25.61% and 31.63%
Population Tubulin-Different-Phenotype (%) [2]: 37.84% and 36.46%
Total Cell Count [2]: 289 and 313
Population Apoptotic (%) [3]: 12.9% and 25%
Population Fragmented Nuclei (%) [3]: 14.37% and 8.2%
Population Healthy Nuclei (%) [3]: 67.82% and 80.87%
Population Hoechst High Intensity Objects (%) [3]: 0%
Population Membrane Permeable-Phenotype (%) [3]: 6.78% and 12.84%
Population Mitochondria Different-Phenotype (%) [3]: 5.08% and 2.7%
Population Mitotic Cells (%) [3]: 87.1% and 75%
Population Normal (%) [3]: 100%
Population Pyknosed Nuclei (%) [3]: 17.82% and 10.93%
Population Tubulin-Different-Phenotype (%) [3]: 34.75% and 50.68%
Total Cell Count [3]: 174 and 183
Population Apoptotic (%) [4]: 40% and 21.83%
Population Fragmented Nuclei (%) [4]: 10% and 5.2%
Population Healthy Nuclei (%) [4]: 49.38% and 59.65%
Population Hoechst High Intensity Objects (%) [4]: 0%
Population Membrane Permeable-Phenotype (%) [4]: 13.29% and 10.37%
Population Mitochondria Different-Phenotype (%) [4]: 2.53% and 0.41%
Population Mitotic Cells (%) [4]: 60% and 78.17%
Population Normal (%) [4]: 100%
Population Pyknosed Nuclei (%) [4]: 40.62% and 35.15%
Population Tubulin-Different-Phenotype (%) [4]: 37.97% and 34.02%
Total Cell Count [4]: 320 and 404
Population Apoptotic (%) [5]: 16.67% and 32.43%
Population Fragmented Nuclei (%) [5]: 16.43% and 12.15%
Population Healthy Nuclei (%) [5]: 60.39% and 67.4%
Population Hoechst High Intensity Objects (%) [5]: 0%
Population Membrane Permeable-Phenotype (%) [5]: 8% and 13.93%
Population Mitochondria Different-Phenotype (%) [5]: 9.6% and 4.92%
Population Mitotic Cells (%) [5]: 83.33% and 67.57%
Population Normal (%) [5]: 100%
Population Pyknosed Nuclei (%) [5]: 23.19% and 20.44%
Population Tubulin-Different-Phenotype (%) [5]: 32% and 47.54%
Total Cell Count [5]: 207 and 181
Population Apoptotic (%) [6]: 46.41% and 43.05%
Population Fragmented Nuclei (%) [6]: 10.67% and 7.39%
Population Healthy Nuclei (%) [6]: 33.6% and 33.77%
Population Hoechst High Intensity Objects (%) [6]: 0%
Population Membrane Permeable-Phenotype (%) [6]: 8.73% and 10.16%
Population Mitochondria Different-Phenotype (%) [6]: 5.56% and 1.56%
Population Mitotic Cells (%) [6]: 53.59% and 56.95%
Population Normal (%) [6]: 100%
Population Pyknosed Nuclei (%) [6]: 55.73% and 58.84%
Population Tubulin-Different-Phenotype (%) [6]: 17.46% and 26.56%
Total Cell Count [6]: 375 and 379

CC(=O)NCCc1c(Cc2ccccc2)[nH]c2ccccc12 [LUZINDOLE]
Population Apoptotic (%) [1]: 41% and 40%
Population Fragmented Nuclei (%) [1]: 15% and 25%
Population Healthy Nuclei (%) [1]: 65% and 39%
Population Hoechst High Intensity Objects (%) [1]: 1% and 4%
Population Membrane Permeable-Phenotype (%) [1]: 2% and 9%
Population Mitochondria Different-Phenotype (%) [1]: 7% and 11%
Population Mitotic Cells (%) [1]: 58% and 59%
Population Normal (%) [1]: 98% and 95%
Population Pyknosed Nuclei (%) [1]: 18% and 34%
Population Tubulin-Different-Phenotype (%) [1]: 30% and 50%
Total Cell Count [1]: 129 and 134
Population Apoptotic (%) [2]: 19% and 21%
Population Fragmented Nuclei (%) [2]: 15% and 26%
Population Healthy Nuclei (%) [2]: 69% and 59%
Population Hoechst High Intensity Objects (%) [2]: 2%
Population Mitochondria Different-Phenotype (%) [2]: 7% and 4%
Population Mitotic Cells (%) [2]: 80% and 78%
Population Normal (%) [2]: 97%
Population Pyknosed Nuclei (%) [2]: 15% and 13%
Population Tubulin-Different-Phenotype (%) [2]: 42% and 32%
Total Cell Count [2]: 140 and 105
Population Apoptotic (%) [3]: 54% and 45%
Population Fragmented Nuclei (%) [3]: 21% and 25%
Population Healthy Nuclei (%) [3]: 61% and 47%
Population Hoechst High Intensity Objects (%) [3]: 0% and 5%
Population Membrane Permeable-Phenotype (%) [3]: 0% and 8%
Population Mitochondria Different-Phenotype (%) [3]: 3% and 8%
Population Mitotic Cells (%) [3]: 45% and 54%
Population Normal (%) [3]: 99% and 94%
Population Pyknosed Nuclei (%) [3]: 16% and 26%
Total Cell Count [3]: 134 and 137
Population Apoptotic (%) [4]: 47% and 23%
Population Fragmented Nuclei (%) [4]: 15% and 27%
Population Healthy Nuclei (%) [4]: 67% and 59%
Population Hoechst High Intensity Objects (%) [4]: 2% and 3%
Population Membrane Permeable-Phenotype (%) [4]: 1% and 5%
Population Mitochondria Different-Phenotype (%) [4]: 5% and 3%
Population Mitotic Cells (%) [4]: 52% and 76%
Population Normal (%) [4]: 97% and 96%
Population Pyknosed Nuclei (%) [4]: 17% and 12%
Population Tubulin-Different-Phenotype (%) [4]: 29% and 33%
Total Cell Count [4]: 138 and 105
Population Apoptotic (%) [5]: 75% and 39%
Population Fragmented Nuclei (%) [5]: 15% and 27%
Population Healthy Nuclei (%) [5]: 72% and 55%
Population Hoechst High Intensity Objects (%) [5]: 5% and 8%
Population Membrane Permeable-Phenotype (%) [5]: 2% and 9%
Population Mitochondria Different-Phenotype (%) [5]: 3% and 5%
Population Mitotic Cells (%) [5]: 25% and 60%
Population Normal (%) [5]: 94% and 91%
Population Pyknosed Nuclei (%) [5]: 12% and 16%
Population Tubulin-Different-Phenotype (%) [5]: 24% and 46%
Total Cell Count [5]: 134 and 149
Population Apoptotic (%) [6]: 80% and 54%
Population Fragmented Nuclei (%) [6]: 19% and 34%
Population Healthy Nuclei (%) [6]: 70% and 54%
Population Hoechst High Intensity Objects (%) [6]: 3% and 4%
Population Membrane Permeable-Phenotype (%) [6]: 0% and 3%
Population Mitochondria Different-Phenotype (%) [6]: 3%
Population Mitotic Cells (%) [6]: 20% and 45%
Population Normal (%) [6]: 96% and 95%
Population Pyknosed Nuclei (%) [6]: 10%
Population Tubulin-Different-Phenotype (%) [6]: 34% and 50%
Total Cell Count [6]: 147 and 111

N[C@@]1(C(=O)O)CO[C@H]2[C@H](C(=O)O)[C@H]21 [LY-379268]
Population Apoptotic (%) [1]: 22% and 44%
Population Fragmented Nuclei (%) [1]: 17% and 33%
Population Healthy Nuclei (%) [1]: 70% and 43%
Population Hoechst High Intensity Objects (%) [1]: 1% and 10%
Population Membrane Permeable-Phenotype (%) [1]: 0% and 5%
Population Mitochondria Different-Phenotype (%) [1]: 2% and 1%
Population Mitotic Cells (%) [1]: 77% and 55%
Population Normal (%) [1]: 98% and 89%
Population Pyknosed Nuclei (%) [1]: 11% and 22%
Population Tubulin-Different-Phenotype (%) [1]: 25% and 45%
Total Cell Count [1]: 156 and 145
Population Apoptotic (%) [2]: 29% and 21%
Population Fragmented Nuclei (%) [2]: 15%
Population Healthy Nuclei (%) [2]: 69% and 51%
Population Hoechst High Intensity Objects (%) [2]: 3%
Population Membrane Permeable-Phenotype (%) [2]: 0% and 4%
Population Mitochondria Different-Phenotype (%) [2]: 3% and 1%
Population Mitotic Cells (%) [2]: 70% and 78%
Population Normal (%) [2]: 96%
Population Pyknosed Nuclei (%) [2]: 14% and 33%
Population Tubulin-Different-Phenotype (%) [2]: 19% and 47%
Total Cell Count [2]: 187 and 128
Population Apoptotic (%) [3]: 36% and 47%
Population Fragmented Nuclei (%) [3]: 16% and 40%
Population Healthy Nuclei (%) [3]: 70% and 41%
Population Hoechst High Intensity Objects (%) [3]: 0% and 10%
Population Membrane Permeable-Phenotype (%) [3]: 0% and 4%
Population Mitochondria Different-Phenotype (%) [3]: 5% and 10%
Population Mitotic Cells (%) [3]: 63% and 52%
Population Normal (%) [3]: 99% and 89%
Population Pyknosed Nuclei (%) [3]: 12% and 18%
Population Tubulin-Different-Phenotype (%) [3]: 23% and 60%
Total Cell Count [3]: 152 and 125
Population Apoptotic (%) [4]: 66% and 22%
Population Fragmented Nuclei (%) [4]: 14% and 17%
Population Healthy Nuclei (%) [4]: 75% and 53%
Population Hoechst High Intensity Objects (%) [4]: 5% and 6%
Population Membrane Permeable-Phenotype (%) [4]: 0% and 2%
Population Mitochondria Different-Phenotype (%) [4]: 3% and 0%
Population Mitotic Cells (%) [4]: 33% and 77%
Population Normal (%) [4]: 94% and 93%
Population Pyknosed Nuclei (%) [4]: 10% and 28%
Population Tubulin-Different-Phenotype (%) [4]: 19% and 44%
Total Cell Count [4]: 189 and 133
Population Apoptotic (%) [5]: 76% and 50%
Population Fragmented Nuclei (%) [5]: 22% and 33%
Population Healthy Nuclei (%) [5]: 68% and 55%
Population Hoechst High Intensity Objects (%) [5]: 3% and 11%
Population Membrane Permeable-Phenotype (%) [5]: 0% and 4%
Population Mitochondria Different-Phenotype (%) [5]: 5% and 7%
Population Mitotic Cells (%) [5]: 23% and 50%
Population Normal (%) [5]: 96% and 88%
Population Pyknosed Nuclei (%) [5]: 8% and 11%
Population Tubulin-Different-Phenotype (%) [5]: 26% and 59%
Total Cell Count [5]: 156 and 136
Population Apoptotic (%) [6]: 62% and 42%
Population Fragmented Nuclei (%) [6]: 14% and 27%
Population Healthy Nuclei (%) [6]: 72% and 56%
Population Hoechst High Intensity Objects (%) [6]: 1% and 7%
Population Membrane Permeable-Phenotype (%) [6]: 0% and 10%
Population Mitochondria Different-Phenotype (%) [6]: 0% and 5%
Population Mitotic Cells (%) [6]: 37% and 57%
Population Normal (%) [6]: 98% and 92%
Population Pyknosed Nuclei (%) [6]: 13% and 16%
Population Tubulin-Different-Phenotype (%) [6]: 19% and 47%
Total Cell Count [6]: 179 and 140
